One assay has as its system KB. Nature of the assay: Compound was evaluated for the cytotoxicity by the inhibition of KB cell growth. The format is functional, cell-based. The following applies: Homo sapiens. The procedure, abridged:
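KB cells plated at 3000–5000 cells/well and incubated overnight. Compound added in quadruplicate at six to eight concentrations, 48 h at 37 °C under CO₂, spanning two population doublings. Ethanol fixation, 0.1% crystal violet stain, dye eluted with acidified ethanol, absorbance at 570 nm. IC50 by regression on log concentration; 2-acetylpyridine thiosemicarbazone control.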

For a further assay, the species on record is Homo sapiens. Nature of the assay: Compound was evaluated for the cytotoxicity scored on HFF cells at time of HCMV plaque enumeration. The format is functional. The essentials:
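Stationary HFF cells not affected by virus, inspected microscopically for visual cytotoxicity at the time of HCMV plaque counting (7 days, 37 °C). Duplicate experiments.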

For assay [1], the system named is Human betaherpesvirus 5. As to the kind of experiment: Antiviral activity assayed by ability to inhibit Towne strain of HCMV virus. In kind it is functional, organism-based. The essentials: (§1)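 HFF monolayers in 24-well dishes infected with about 100 pfu HCMV/cm² (Towne or AD169). After adsorption, compound in growth medium at four to eight concentrations, duplicate wells, 7 days at 37 °C. Crystal violet stain, microscopic plaques counted, percent reduction vs no drug. IC50 from regression on log concentration; ganciclovir control.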

The test system of assay [2] is Human betaherpesvirus 5. Nature of the assay: Compound was evaluated for its antiviral activity against HCMV virus using Yield reduction assay.
The test system of assay [3] is Human betaherpesvirus 5. As to the kind of experiment: Compound was evaluated for the Antiviral activity against the AD169 strain of HCMV virus. The format is functional, organism-based. The essentials: as §1
The subject of assay [4] is Human alphaherpesvirus 1. Nature of the assay: Antiviral activity evaluated by their ability to inhibit the KOS strain of herpes simplex virus type-1 (HSV-1).ELISA was used. Background: An ELISA detects its analyte on a solid surface through an enzyme-linked reagent.
The subject of assay [5] is Human betaherpesvirus 5. As to the kind of experiment: Compound was evaluated for the Yield reduction assays on HCMV virus,. The format is functional. The essentials:
(§2)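 HFF cells in 96-well plates inoculated with HCMV at moi 0.5–1 pfu/cell. Compound in duplicate at 100 to 0.14 μM (1:3 serial dilutions), 7 days at 37 °C, then one freeze–thaw. Progeny titred by serial 1:3 dilution onto fresh HFF monolayers with plaque counting. IC90 from linear regression vs log concentration; ganciclovir control.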

For assay [6], the system named is Human betaherpesvirus 5. As to the kind of experiment: Compounds was evaluated for the Antiviral activity against the AD169 strain of HCMV virus. In kind it is functional, organism-based. The procedure, abridged:
as §1

Assay [7] relates to Human alphaherpesvirus 1. As to the kind of experiment: Antiviral activity against KOS strain of herpes simplex virus type-1 (HSV-1).ELISA was used.
The subject of assay [8] is Human betaherpesvirus 5. Nature of the assay: Compound was evaluated for its antiviral activity by its ability to inhibit Towne strain of HCMV virus.The plaque assay was used. In kind it is functional, organism-based. The procedure, abridged:
as §1

Assay [9] relates to Human betaherpesvirus 5. As to the kind of experiment: Compound was evaluated for antiviral activity against HCMV virus using yield reduction assay. In kind it is functional. The procedure, abridged: as §2
The test system of assay [10] is Human alphaherpesvirus 1. As to the kind of experiment: Antiviral activity evaluated by its ability to inhibit the KOS strain of herpes simplex virus type-1 (HSV-1).ELISA was used.

IC50 and IC90 data for 20 compounds are collected here from ChEMBL document CHEMBL1131342, “Design, synthesis, and antiviral activity of alpha-nucleosides: D- and L-isomers of lyxofuranosyl- and (5-deoxylyxofuranosyl)benzimidazoles” (J Med Chem, 1998).

The term IC50 denotes the concentration needed to halve the response being measured. A word on the IC90: it is the concentration at which the effect reaches the 90% level.

Structures are written as SMILES.

Take `OC[C@H]1O[C@H](n2c(Cl)nc3cc(Cl)c(Cl)cc32)[C@@H](O)[C@H]1O`: the IC50 with KB was over 100 µM; in the assay filed under Homo sapiens, over 100 µM; with Human betaherpesvirus 5 [1] (Human betaherpesvirus 5), 18 µM; with Human betaherpesvirus 5 [3] (Human betaherpesvirus 5) it was 9 µM; with Human alphaherpesvirus 1 [4], 90 µM. In the assay with Human betaherpesvirus 5 [2], this compound registered an IC90 of over 100 µM.
As for `C[C@H]1O[C@@H](n2c(Br)nc3cc(Cl)c(Cl)cc32)[C@H](O)[C@@H]1O`, the half-inhibitory concentration (IC50) with KB was over 100 µM; in the assay filed under Homo sapiens, 100 µM; in the assay with Human betaherpesvirus 5 [1] (Human betaherpesvirus 5), 32 µM; with Human alphaherpesvirus 1 [4] it was 50 µM. The same compound had a concentration for an effect of 90% (IC90) in the assay with Human betaherpesvirus 5 [2] of 12 µM.
The corresponding values for `CSc1nc2cc(Cl)c(Cl)cc2n1[C@@H]1O[C@H](CO)[C@@H](O)[C@H]1O` are over 100 µM, over 100 µM, over 100 µM, over 100 µM and over 100 µM.
Turning to `OC[C@H]1O[C@@H](n2c(S)nc3cc(Cl)c(Cl)cc32)[C@H](O)[C@@H]1O`, the IC50 with KB, in the assay filed under Homo sapiens, with Human betaherpesvirus 5 [1] (Human betaherpesvirus 5) and with Human alphaherpesvirus 1 [4] was over 100 µM throughout. This compound returned an IC90 in the assay on Human betaherpesvirus 5 [2] of over 100 µM.
Take `CCCNc1nc2cc(Cl)c(Cl)cc2n1[C@@H]1O[C@H](C)[C@@H](O)[C@H]1O`: the IC50 in the assay filed under Homo sapiens was over 100 µM; in the assay on Human betaherpesvirus 5 [1] (Human betaherpesvirus 5), 10 µM. Further, it took 2 µM to reach the 90% level in the assay on Human betaherpesvirus 5 [2] (IC90).
For the compound `C[C@H]1O[C@@H](n2c(Cl)nc3cc(Cl)c(Cl)cc32)[C@H](O)[C@@H]1O`, the IC50 in the assay on KB worked out at 75 µM; in the assay listed under Homo sapiens, 45 µM; with Human betaherpesvirus 5 [1] (Human betaherpesvirus 5), 32 µM; in the assay with Human alphaherpesvirus 1 [4], 60 µM. The compound further had an IC90 in the assay with Human betaherpesvirus 5 [2] of 8 µM.
Take `CCCNc1nc2cc(Cl)c(Cl)cc2n1[C@@H]1O[C@H](CO)[C@@H](O)[C@H]1O`: the IC50 with KB was over 100 µM; in the assay filed under Homo sapiens it was over 100 µM; with Human betaherpesvirus 5 [1] (Human betaherpesvirus 5), 60 µM; with Human betaherpesvirus 5 [3] (Human betaherpesvirus 5), 32 µM; in the assay with Human alphaherpesvirus 1 [4], over 100 µM. The 90% effect level in the assay on Human betaherpesvirus 5 [2] (IC90) was put at 17 µM.
As to `CNc1nc2cc(Cl)c(Cl)cc2n1[C@@H]1O[C@H](CO)[C@@H](O)[C@H]1O`, the 50% inhibitory concentration (IC50) in the assay with KB, in the assay listed under Homo sapiens, with Human betaherpesvirus 5 [1] (Human betaherpesvirus 5) and with Human alphaherpesvirus 1 [4] was over 100 µM in each case. Further, the IC90 in the assay with Human betaherpesvirus 5 [2] is over 100 µM.
On to `CNc1nc2cc(Cl)c(Cl)cc2n1[C@@H]1O[C@@H](CO)[C@@H](O)[C@H]1O`, for which the IC50 in the assay with KB, in the assay filed under Homo sapiens, in the assay on Human betaherpesvirus 5 [1] (Human betaherpesvirus 5) and in the assay with Human alphaherpesvirus 1 [4] was over 100 µM in each case.
For the compound `C[C@@H]1O[C@@H](n2c(Cl)nc3cc(Cl)c(Cl)cc32)[C@H](O)[C@@H]1O`, the half-inhibitory concentration (IC50) with KB amounted to 60 µM; in the assay listed under Homo sapiens, 32 µM; in the assay with Human betaherpesvirus 5 [1] (Human betaherpesvirus 5), 0.2 µM; with Human alphaherpesvirus 1 [4] it was 20 µM. The compound also returned a concentration for an effect of 90% (IC90) in the assay on Human betaherpesvirus 5 [2] of 0.2 µM.
In the case of `OC[C@@H]1O[C@@H](n2c(S)nc3cc(Cl)c(Cl)cc32)[C@H](O)[C@@H]1O`, the IC50 with KB, in the assay filed under Homo sapiens, with Human betaherpesvirus 5 [1] (Human betaherpesvirus 5) and in the assay with Human alphaherpesvirus 1 [4] was over 100 µM each time. Moreover, the IC90 with Human betaherpesvirus 5 [2] was over 100 µM.
With `CSc1nc2cc(Cl)c(Cl)cc2n1[C@@H]1O[C@@H](CO)[C@@H](O)[C@H]1O`, the IC50 in the assay on KB, in the assay filed under Homo sapiens, in the assay with Human betaherpesvirus 5 [1] (Human betaherpesvirus 5) and in the assay on Human alphaherpesvirus 1 [4] was over 100 µM throughout.
As for `CCCNc1nc2cc(Cl)c(Cl)cc2n1[C@@H]1O[C@@H](C)[C@@H](O)[C@H]1O`, the IC50 was 65 µM in the assay on KB, 100 µM in the assay filed under Homo sapiens, 32 µM in the assay on Human betaherpesvirus 5 [1] (Human betaherpesvirus 5) and over 100 µM in the assay with Human alphaherpesvirus 1 [4]. Also, the IC90 in the assay with Human betaherpesvirus 5 [2] stood at 2.8 µM.
Turning to `C[C@@H]1O[C@@H](n2c(Br)nc3cc(Cl)c(Cl)cc32)[C@H](O)[C@@H]1O`, the IC50 in the assay with KB is 60 µM; in the assay listed under Homo sapiens, 32 µM; in the assay on Human betaherpesvirus 5 [1] (Human betaherpesvirus 5) it was 0.4 µM; in the assay with Human alphaherpesvirus 1 [4] it was over 100 µM. This compound also yielded an IC90 in the assay on Human betaherpesvirus 5 [2] of 2 µM.
For `CCCNc1nc2cc(Cl)c(Cl)cc2n1[C@@H]1O[C@@H](CO)[C@@H](O)[C@H]1O`, the IC50 was over 100 µM with KB; over 100 µM in the assay listed under Homo sapiens; over 100 µM in the assay on Human betaherpesvirus 5 [1] (Human betaherpesvirus 5); 11 µM with Human betaherpesvirus 5 [3] (Human betaherpesvirus 5); over 100 µM in the assay on Human alphaherpesvirus 1 [4]. In the assay with Human betaherpesvirus 5 [2], this compound came in with an IC90 of 19 µM.
Regarding `OC[C@H]1O[C@@H](n2c(Cl)nc3cc(Cl)c(Cl)cc32)[C@H](O)[C@@H]1O`, the IC50 was over 100 µM with KB; 190 µM in the assay listed under Homo sapiens; 18 µM in the assay with Human betaherpesvirus 5 [1]; 2.6 µM in the assay on Human betaherpesvirus 5 [3] (Human betaherpesvirus 5); over 100 µM in the assay with Human alphaherpesvirus 1 [4]; 1.8 µM in the assay on Human betaherpesvirus 5 [6]. For the same compound, the figures for the IC90 with Human betaherpesvirus 5 [5] and with Human betaherpesvirus 5 [2] were 1.4 µM and 3.4 µM, respectively.
In the case of `OC[C@H]1O[C@H](n2c(Br)nc3cc(Cl)c(Cl)cc32)[C@@H](O)[C@H]1O` (stereo in doubt; 4a), the IC50 in the assay on Human alphaherpesvirus 1 [7] is over 100 µM; in the assay with Human betaherpesvirus 5 [8], 2.8 µM; in the assay on Human betaherpesvirus 5 [3] it was 0.8 µM. In the assay with Human betaherpesvirus 5 [2], this compound registered a 90% effect concentration (IC90) of 0.8 µM.
`OC[C@H]1O[C@H](n2c(Br)nc3cc(Cl)c(Cl)cc32)[C@@H](O)[C@H]1O` (stereo in doubt; 4b): the IC50 in the assay on KB was over 100 µM; in the assay listed under Homo sapiens, over 100 µM; in the assay on Human betaherpesvirus 5 [1] (Human betaherpesvirus 5), 6 µM; in the assay with Human alphaherpesvirus 1 [10] it was 50 µM; in the assay with Human betaherpesvirus 5 [3], 4.2 µM. Also, the IC90 with Human betaherpesvirus 5 [9] turned out to be 65 µM.
The compound `O=C(O)P(=O)(O)O` [FOSCARNET] showed an IC50 in the assay listed under Homo sapiens of over 100 µM.
As for `Nc1nc2c(ncn2COC(CO)CO)c(=O)[nH]1` [GANCICLOVIR], the IC50 with KB and in the assay filed under Homo sapiens was over 100 µM throughout. This compound displayed an IC90 with Human betaherpesvirus 5 [5] of 1.6 µM.
